According to ChEMBL document CHEMBL4251630, “Hydroxymethyl bioisosteres of phenolic GluN2B-selective NMDA receptor antagonists: Design, synthesis and pharmacological evaluation” (Eur J Med Chem, 2018):

Assays:
[1] = target: T1, Glutamate receptor ionotropic, NMDA 2B (Homo sapiens, UniProt Q13224); assay: Displacement of [3H]Ifenprodil from GluN2B receptor (unknown origin) expressed in mouse L(tk-) cell membranes
Procedure, shortened: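 Dexamethasone-induced (4 µM, with 4 µM ketamine, 24 h) GluN1a/GluN2B L(tk-) cell membranes, about 20 µg protein. […] Filtration and 5-min [3H] counting. Ki by Cheng-Prusoff (Kd 7.6 nM). Mean ± SEM of three experiments, or a single run for weak binders.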

[2] = organism: Sus scrofa; assay: Displacement of [3H]-(+)-MK-801 from NMDA receptor PCP binding site in pig brain cortex membranes at 1 uM incubated for 120 mins measured for 5 mins by scintillation counting method relative to control; type: cell membranes
Procedure, shortened: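 Pig brain cortex membranes, about 100 µg protein, with 2 nM [3H]-(+)-MK-801 in 5 mM TRIS/1 mM EDTA, pH 7.5, at rt for 120 min. Test compound at 1 µM, in duplicate. Non-specific binding defined with 10 µM unlabeled (+)-MK-801. Filtration on polyethylenimine-soaked filtermats, then [3H] scintillation counting for 5 min per well. Value given as % inhibition of radioligand binding.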

[3] = target: Sigma non-opioid intracellular receptor 1 (Cavia porcellus, UniProt Q60492); assay: Displacement of [3H]-(+)-pentazocine from sigma-1 receptor in guinea pig brain cortex membranes incubated for 120 mins measured for 5 mins by scintillation counting method; type: cell membranes
Sequence of Sigma non-opioid intracellular receptor 1 (Q60492 whole entry): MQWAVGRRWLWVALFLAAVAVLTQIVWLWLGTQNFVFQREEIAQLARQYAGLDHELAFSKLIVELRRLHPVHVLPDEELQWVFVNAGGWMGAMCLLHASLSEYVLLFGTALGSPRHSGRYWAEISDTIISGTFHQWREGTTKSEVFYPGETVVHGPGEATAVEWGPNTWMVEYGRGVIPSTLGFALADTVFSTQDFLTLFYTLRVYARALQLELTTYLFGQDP

[4] = target: T2, Sigma intracellular receptor 2 (Rattus norvegicus, UniProt Q5U3Y7); assay: Displacement of [3H]-di-o-tolylguanidine from sigma-2 receptor in rat liver membranes incubated for 120 mins measured for 5 mins by scintillation counting method; type: cell membranes, Membrane
T2 sequence (Q5U3Y7 whole entry): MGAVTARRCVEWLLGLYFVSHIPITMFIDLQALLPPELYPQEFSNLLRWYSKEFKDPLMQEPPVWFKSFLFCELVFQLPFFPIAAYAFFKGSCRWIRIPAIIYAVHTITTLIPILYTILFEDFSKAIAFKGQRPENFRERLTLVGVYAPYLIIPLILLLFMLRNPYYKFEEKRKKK

[5] = (§1) Antagonist activity at GluN2B/GluN1a receptor (unknown origin) expressed in mouse L(tk-) cells assessed as cytoprotection against glycine/(S)-glutamate-induced cell death preincubated for 30 mins followed by glycine/(S)-glutamate addition measured after 6 hrs by LDH assay; type: cell-based; conditions: Homo sapiens, LTK
Procedure, shortened: (§2)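 L(tk-) cells co-expressing GluN1a/GluN2B (1:5), dexamethasone-induced. Wells blocked with DMEM/1 % BSA. Cells preincubated with test compound at 5 concentrations (e.g. 4 x 10-5 to 10-9 mol/L), in at least triplicate, 30 min at 37 °C. Glutamate/glycine (20 µM each, solution) then added for 6 h at 37 °C. Supernatant LDH measured by diaphorase/lactate/NAD+/INT mix, 45 min at 37 °C, absorbance 485 nm. (S)-ketamine 4 x 10-5 mol/L was the positive control.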

[6] = target: T1, Glutamate receptor ionotropic, NMDA 2B; assay: Displacement of [3H]Ifenprodil from GluN2B receptor (unknown origin) expressed in mouse L(tk-) cell membranes incubated for 120 mins measured for 5 mins by scintillation counting method
[7] = Selectivity ratio of Ki for sigma-1 receptor in guinea pig brain cortex membranes to Ki for GluN2B receptor (unknown origin) expressed in mouse L(tk-) cell membranes; type: cell-based
[8] = Selectivity ratio of Ki for sigma-2 receptor in rat liver membranes to Ki for GluN2B receptor (unknown origin) expressed in mouse L(tk-) cell membranes; type: cell-based
[9] = organism: Homo sapiens; assay: as §1; type: cell-based; procedure, shortened: as §2

T1 sequence (Q13224 whole entry): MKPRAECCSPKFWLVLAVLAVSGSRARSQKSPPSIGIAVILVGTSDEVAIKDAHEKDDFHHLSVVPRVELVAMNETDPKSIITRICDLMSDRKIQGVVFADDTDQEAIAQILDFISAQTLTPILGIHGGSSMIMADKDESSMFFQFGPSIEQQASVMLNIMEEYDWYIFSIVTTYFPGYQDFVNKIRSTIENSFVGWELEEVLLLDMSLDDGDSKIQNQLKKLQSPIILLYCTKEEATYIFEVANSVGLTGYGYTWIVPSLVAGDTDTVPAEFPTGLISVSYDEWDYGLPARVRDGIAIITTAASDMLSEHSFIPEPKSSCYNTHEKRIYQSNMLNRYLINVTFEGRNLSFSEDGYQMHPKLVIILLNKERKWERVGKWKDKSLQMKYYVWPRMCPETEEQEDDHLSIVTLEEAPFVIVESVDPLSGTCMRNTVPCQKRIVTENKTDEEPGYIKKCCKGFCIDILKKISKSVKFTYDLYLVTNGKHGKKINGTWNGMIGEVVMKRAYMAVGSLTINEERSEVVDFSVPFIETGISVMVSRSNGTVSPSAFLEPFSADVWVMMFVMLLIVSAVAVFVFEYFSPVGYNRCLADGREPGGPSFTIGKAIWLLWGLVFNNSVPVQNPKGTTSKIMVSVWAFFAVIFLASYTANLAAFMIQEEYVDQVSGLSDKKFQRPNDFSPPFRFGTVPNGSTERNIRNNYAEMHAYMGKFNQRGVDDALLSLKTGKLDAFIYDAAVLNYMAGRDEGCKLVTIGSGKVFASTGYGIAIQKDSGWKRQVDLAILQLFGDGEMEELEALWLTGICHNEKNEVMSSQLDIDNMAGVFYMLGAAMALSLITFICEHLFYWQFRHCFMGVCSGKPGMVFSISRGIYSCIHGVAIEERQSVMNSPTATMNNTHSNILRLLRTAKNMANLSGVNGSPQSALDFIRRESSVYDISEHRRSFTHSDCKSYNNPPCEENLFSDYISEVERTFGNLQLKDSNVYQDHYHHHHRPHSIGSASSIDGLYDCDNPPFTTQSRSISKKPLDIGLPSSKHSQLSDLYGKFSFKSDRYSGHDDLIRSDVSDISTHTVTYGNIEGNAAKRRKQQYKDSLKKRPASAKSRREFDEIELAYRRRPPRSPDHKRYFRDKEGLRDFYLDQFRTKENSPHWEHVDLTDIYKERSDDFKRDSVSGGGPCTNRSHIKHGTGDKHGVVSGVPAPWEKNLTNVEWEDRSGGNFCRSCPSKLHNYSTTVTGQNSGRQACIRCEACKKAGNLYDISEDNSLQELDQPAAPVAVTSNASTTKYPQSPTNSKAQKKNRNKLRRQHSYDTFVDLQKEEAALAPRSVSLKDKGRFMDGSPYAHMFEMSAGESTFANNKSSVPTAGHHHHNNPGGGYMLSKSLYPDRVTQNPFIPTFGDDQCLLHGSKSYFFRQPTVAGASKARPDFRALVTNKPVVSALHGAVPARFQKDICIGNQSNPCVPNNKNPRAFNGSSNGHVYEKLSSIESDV

| Ki [1] | inhibition [2] | Ki [3] | Ki [4] | Ki [6] | Compound | IC50 [5] | Ratio Ki [7] | Ratio Ki [8] | inhibition [9] |
| --- | --- | --- | --- | --- | --- | --- | --- | --- | --- |
| 28 nM | 0% | 123 nM | 32 nM | – | Oc1ccc2c(c1)CCC(NCCCc1ccccc1)CC2 (stereo not drawn) | 25000 nM | – | – | – |
| 16 nM | – | – | – | – | COc1ccc2c(c1)CC[C@@H](NCCCc1ccccc1)C[C@H]2O (relative stereo) | – | – | – | – |
| – | 0% | 565 nM | 592 nM | 101 nM | OCc1ccc2c(c1)CCC(NCCCc1ccccc1)CC2 (stereo not drawn) | 5200 nM | 5 to 6 | 5 to 6 | Dose-dependent effect |
| – | – | – | – | – | CC(C(O)c1ccc(O)cc1)N1CCC(Cc2ccccc2)CC1 (stereo not drawn) [IFENPRODIL] | 590 nM | – | – | – |
| – | – | – | – | 173 nM | C[C@@H](CN1CCC(Cc2ccccc2)CC1)[C@@H](O)c1ccc(O)cc1 | 18 nM | – | – | – |
| – | 0% | 41 nM | 271 nM | 186 nM | OCc1ccc2c(c1)CCC(NCCCCc1ccccc1)CC2 (stereo not drawn) | > 100000 nM | 4 | – | – |
| 21 nM | 25% | 211 nM | 96 nM | – | Oc1ccc2c(c1)CCC(NCCCCc1ccccc1)CC2 (stereo not drawn) | 3000 nM | – | – | – |
